Three compounds from ChEMBL document CHEMBL4390665, “New 4-phenylcoumarin derivatives as potent 3C protease inhibitors: Design, synthesis, anti-HAV effect and molecular modeling” (Eur J Med Chem, 2019) can be followed below.

Series [1] has as its system Hepatovirus A. In words: Antiviral activity against Hepatitis A virus infected in rhesus monkey FRhK4 cells assessed as inhibition in viral replication using cells pre-infected with virus before compound exposure for 72 hrs by MTT assay. The following applies: FRhK-4, 72 h. It is filed as functional, organism-based. The gist of the method:
(§1)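 FRhK-4 monolayers were infected with HAV for 1 h. Unbound virus was removed and replaced with medium containing non-toxic compound concentrations, then incubated 72 h at 37 °C in 5% CO2. MTT OD540 was read in triplicate alongside virus-infected and cell-only controls to give IC50. TI = CC50/IC50.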

A short description of series [2]: Binding affinity to Hepatitis A virus Protease 3C. Set-up: species or system Hepatovirus A.
Series [3] concerns Hepatovirus A. In words: Antiviral activity against Hepatitis A virus infected in rhesus monkey FRhK4 cells assessed as reduction in virus-induced cytopathic effect incubated for 72 hrs by MTT assay. To be noted: FRhK-4, 72 h. It is filed as functional, organism-based. The gist of the method: (§2)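 Virucidal format: HAV (10^6 […] TCID50/0.1 ml) was mixed with an equal volume of non-toxic compound concentrations for 1 h at 37 °C. The mixture was added to FRhK-4 monolayers for 1 h, then replaced with medium for 72 h. MTT OD540 was read in triplicate with virus and cell controls to give IC50. TI = CC50/IC50.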

Series [4] in a line: Inhibition of HRV 3C using chromogenic peptide substrate pre-incubated for 15 mins before substrate addition and measured after 1 to 2 hrs by colorimetric method. In short, it runs like this: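 HRV 3C protease was assayed with a commercial screening kit, with reagents equilibrated to room temperature. Enzyme was incubated with compound for 15 min at room temperature, with enzyme and solvent controls. Substrate was then added and absorbance at 405 nm read in kinetic mode for 1–2 h at 37 °C.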

A short description of series [5]: Therapeutic index, ratio of CC50 of rhesus monkey FRhK cells to IC50 for antiviral activity against Hepatitis A virus infected in rhesus monkey FRhK4 cells assessed as inhibition in viral replication using cells pre-infected with virus before compound exposure for 72 hrs by MTT assay. It is filed as toxicity, cell-based. The following applies: read-out: Ratio CC50/IC50. In short, it runs like this:
as §1

Series [6] can be described thus: Therapeutic index, ratio of CC50 of rhesus monkey FRhK cells to IC50 of antiviral activity against Hepatitis A virus infected in rhesus monkey FRhK4 cells. It is filed as toxicity, cell-based. To be noted: read-out: Ratio CC50/IC50. The gist of the method:
as §2

Series [7] in a line: Therapeutic index, ratio of CC50 of rhesus monkey FRhK cells to IC50 of antiviral activity against Hepatitis A virus infected in rhesus monkey FRhK4 cells assessed as inhibition in viral adsorption using cells pre-incubated with compound for 24 hrs before viral infection for 1 hr by MTT assay. To be noted: read-out: Ratio CC50/IC50. It is filed as toxicity, cell-based. In short, it runs like this:
(§3)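 FRhK-4 monolayers in 24-well plates were exposed to non-toxic compound concentrations for 24 h at 37 °C in 5% CO2. Compound was then removed and HAV added for 1 h, after which the inoculum was replaced with medium for 72 h. MTT OD540 was read in triplicate alongside virus-infected and cell-only controls to give IC50. TI = CC50/IC50.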

Series [8] is described as follows: Inhibition of HAV 3C expressed in Escherichia coli BL21(DE3) pLysS using Dabcyl-GLRTQSND (edans) G as substrate preincubated for 3 mins before enzyme addition by fluorescence method based Cheng and Prusoff equation analysis. Also on record: species or system Hepatovirus A.
Series [9] in a line: Cytotoxicity against rhesus monkey FRhK4 cells assessed as reduction in cell viability incubated for 48 hrs by MTT assay. It is filed as cell-based, Macaca mulatta. In short, it runs like this:
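FRhK-4 cells (DMEM, 10% FBS) were seeded at 5 X 10^3 cells/well and grown 24 h. They were exposed to compound at 7.8–1000 µg/mL for 48 h at 37 °C in 5% CO2. MTT (5 mg/mL) was added for 4 h, then DMSO for 30 min, and OD540 read. CC50 was derived from the mean of three ODs versus untreated cells.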

A short description of series [10]: Inhibition of HAV 3C expressed in Escherichia coli BL21(DE3) pLysS using Dabcyl-GLRTQSND (edans) G as substrate preincubated for 3 mins before enzyme addition by fluorescence method. Set-up: species or system Hepatovirus A.
Series [11] has as its system Hepatovirus A. In words: Antiviral activity against Hepatitis A virus infected in rhesus monkey FRhK4 cells assessed as inhibition in viral adsorption using cells pre-incubated with compound for 24 hrs before viral infection for 1 hr by MTT assay. It is filed as functional, organism-based. The following applies: FRhK-4. The gist of the method: as §3

The structures appear in SMILES notation. In brackets after ≈: the same amount, converted by molar mass.

Take `CCNC(=S)NNC(=O)COc1ccc2c(-c3ccccc3)cc(=O)oc2c1`: the IC50 with Hepatovirus A [1] was found to be 86 µg/mL (≈ 216 µM); with Hepatovirus A [3], 3.1 µg/mL (≈ 7.8 µM); in series [4], 16.1 µM; in series [10], 17.8 µM; with Hepatovirus A [11], 32.2 µg/mL (≈ 81.1 µM). The compound also yielded a pKd in series [2] of 6.78. Also, the selectivity ratio at 72 h in series [5] turned out to be 3. Further, the selectivity ratio in [6] came out at 83. Besides, the selectivity ratio at 1 h in [7] was 8. The compound also had an inhibitory constant (Ki) in [8] of 1.9 µM. In addition, the cytotoxic concentration (CC50) at 48 h in [9] was 258 µg/mL (≈ 649 µM).

As for `C/C(=N\NC(=O)COc1ccc2c(-c3ccccc3)cc(=O)oc2c1)c1ccc(Cl)cc1`, the IC50 in the series with Hepatovirus A [1] was 10.7 µg/mL (≈ 23.9 µM); with Hepatovirus A [3], 30.5 µg/mL (≈ 68.2 µM); in [4], 4.13 µM; in series [10], 5.94 µM; in the series with Hepatovirus A [11] it was 44.4 µg/mL (≈ 99.4 µM). Further, the pKd in series [2] was determined as 5.51. Moreover, in series [5], the selectivity ratio at 72 h amounted to 91. In addition, the selectivity ratio in series [6] came to 32. Also, in [7], the selectivity ratio at 1 h was determined as 22. Moreover, the Ki in series [8] worked out at 0.104 µM. Also, in series [9], the CC50 at 48 h turned out to be 978 µg/mL (≈ 2190 µM).

With `C/C(=N\NC(=O)COc1ccc2c(-c3ccccc3)cc(=O)oc2c1)c1ccc(Br)cc1`, the IC50 in the series on Hepatovirus A [1] stood at 62.6 µg/mL (≈ 127 µM); in the series on Hepatovirus A [3], 1880 µg/mL (≈ 3830 µM); in [4] it was 6.3 µM; in [10], 7.19 µM; with Hepatovirus A [11], 8.5 µg/mL (≈ 17.3 µM). In addition, in series [2], the pKd is 5.53. The selectivity ratio at 72 h in [5] came out at 12. Besides, the selectivity ratio in series [6] came to 0.4. Further, in series [7], the selectivity ratio at 1 h worked out at 88. Also, the inhibition constant Ki in [8] stood at 0.217 µM. Also, in series [9], the CC50 at 48 h was determined as 752 µg/mL (≈ 1530 µM).
